According to ChEMBL document CHEMBL3808328, “Caged xanthones: Potent inhibitors of global predominant MRSA USA300” (Bioorg Med Chem Lett, 2016):
Converted amounts (≈) assume the structure as drawn. The source made the active and inactive calls. The rule behind the calls is not given here.

Tests used:
Staphylococcus aureus [1] = assay: Antibacterial activity against methicillin-resistant Staphylococcus aureus USA300 SF8300 assessed as zone of inhibition at 30 ug after 18 hrs by disk diffusion method; format: functional; conditions: USA300 SF8300, 18 h, read-out: DIZ
Outline: (§1)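 Disk diffusion on 6 mm paper disks, with methicillin-susceptible S. aureus ATCC 25923 as the control strain alongside MRSA USA300 SF8300. The read-out is the diameter of the complete inhibition zone, averaged over at least three independent experiments and reported with standard errors. A 6 mm zone means no growth inhibition.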

A549 [2] = assay: Cytotoxicity against human A549 cells assessed as change in cell morphology at 12.5 to 25 uM after 10 mins to 2 hrs by microscopic analysis; format: cell-based; conditions: a549, 25 µM
A549 [3] = assay: Cytotoxicity against human A549 cells assessed as reduction in cell viability after 24 to 48 hrs by Presto Blue assay; format: cell-based
Staphylococcus aureus [4] = assay: Antibacterial activity against methicillin-resistant Staphylococcus aureus USA300 SF8300 assessed as growth inhibition after 18 to 20 hrs by microdilution assay; format: functional
Outline: (§2)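 Broth microdilution to find MIC and MBC against MRSA USA300 SF8300. Each compound was serially 2-fold diluted starting from its stock concentration.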

HEK293 [5] = assay: Cytotoxicity against human HEK293 cells assessed as reduction in cell viability after 24 to 48 hrs by […] assay
Staphylococcus aureus [6] = assay: Antibacterial activity against methicillin-susceptible Staphylococcus aureus RF122 infected in A549 cells assessed as inhibition of bacterial invasion after 2 hrs
Staphylococcus aureus [7] = assay: Antibacterial activity against methicillin-susceptible Staphylococcus aureus ATCC 25923 assessed as zone of inhibition at 30 ug after 18 hrs by disk diffusion method; format: functional; conditions: ATCC 25923, 18 h, read-out: DIZ
Outline: (§3)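 Disks 6 mm in diameter; a 6 mm zone means no growth inhibition. The diameters of complete-inhibition zones are averaged over at least three independent experiments and reported with standard errors.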

Staphylococcus aureus [8] = assay: Antibacterial activity against methicillin-susceptible Staphylococcus aureus ATCC 29213 assessed as growth inhibition after 18 to 20 hrs by microdilution assay; format: functional
Outline: (§4)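 Broth microdilution gives both MIC and MBC. Each compound is serially 2-fold diluted starting from its stock concentration.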

Staphylococcus aureus [9] = assay: Bactericidal activity against methicillin-susceptible Staphylococcus aureus ATCC 29213 after 18 to 20 hrs; format: functional; outline: as §4
Staphylococcus aureus [10] = assay: Bactericidal activity against methicillin-resistant Staphylococcus aureus USA300 SF8300 after 18 to 20 hrs; format: functional; outline: as §2
Staphylococcus aureus [11] = assay: Effect on methicillin-susceptible Staphylococcus aureus RF122 growth at >= MIC after 2 hrs; format: organism-based
HEK293 [12] = assay: Cytotoxicity against human HEK293 cells assessed as change in cell morphology at 12.5 to 25 uM after 10 mins to 2 hrs by microscopic analysis; format: cell-based; conditions: hek293, 25 µM
Staphylococcus aureus [13] = assay: Antibacterial activity against methicillin-resistant Staphylococcus aureus USA300 SF8300 assessed as zone of inhibition at 1 ug after 18 hrs by disk diffusion method; format: functional; conditions: USA300 SF8300, 18 h, read-out: DIZ; outline: as §1
Staphylococcus aureus [14] = assay: Antibacterial activity against methicillin-susceptible Staphylococcus aureus ATCC 25923 assessed as zone of inhibition at 1 ug after 18 hrs by disk diffusion method; format: functional; conditions: ATCC 25923, 18 h, read-out: DIZ; outline: as §1
Staphylococcus aureus [15] = assay: Antibacterial activity against methicillin-susceptible Staphylococcus aureus ATCC 25923 assessed as zone of inhibition at 10 ug after 18 hrs by disk diffusion method; format: functional; conditions: ATCC 25923, 18 h, read-out: DIZ; outline: as §3
Staphylococcus aureus [16] = assay: Antibacterial activity against methicillin-resistant Staphylococcus aureus USA300 SF8300 assessed as zone of inhibition at 10 ug after 18 hrs by disk diffusion method; format: functional; conditions: USA300 SF8300, 18 h, read-out: DIZ; outline: as §1
HEK293 [17] = assay: Cytotoxicity against human HEK293 cells assessed as cells detachment at 50 uM after 10 mins by microscopic analysis; format: cell-based; conditions: hek293, 10 min
HEK293 [18] = assay: Cytotoxicity against human HEK293 cells assessed as cells detachment at 12.5 uM after 2 hrs by microscopic analysis; format: cell-based; conditions: hek293, 2 h
A549 [19] = assay: Cytotoxicity against human A549 cells assessed as cells detachment at 12.5 uM after 2 hrs by microscopic analysis; format: cell-based; conditions: a549, 2 h
A549 [20] = assay: Cytotoxicity against human A549 cells assessed as cells detachment at 50 uM after 10 mins by microscopic analysis; format: cell-based; conditions: a549, 10 min
Staphylococcus aureus [21] = assay: Antibacterial activity against methicillin-susceptible Staphylococcus aureus RF122 infected in A549 cells assessed as inhibition of bacterial invasion at 1.5 uM after 1 hr; format: functional, organism-based
Outline: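 Invasion assay in human epithelial A549 cells infected with S. aureus while the test compound was present. Concentrations were held below those that damage A549 cells. Both non-invading and invading bacteria were then cultured to rule out effects on bacterial growth.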

| SMILES | zone of inhibition at 30 µg/disc (Staphylococcus aureus [1]) | IC50 (A549 [3]) | MIC (Staphylococcus aureus [4]) | zone of inhibition at 30 µg/disc (Staphylococcus aureus [7]) | MIC (Staphylococcus aureus [8]) | MBC (Staphylococcus aureus [9]) | MBC (Staphylococcus aureus [10]) | further results |
| --- | --- | --- | --- | --- | --- | --- | --- | --- |
| CC(C)=CCc1c2c(c(O)c3c1O[C@@]14C(=C[C@H]5CC1C(C)(C)O[C@]4(C/C=C(/C)C(=O)N[C@H](C(=O)O)C(C)C)C5=O)C3=O)C=CC(C)(C)O2 | 22.2 mm | 29.8 µM | 25 µM (≈ 16.5 µg/mL) | 20 mm | 12.5 µM (≈ 8.25 µg/mL) | 12.5 µM (≈ 8.25 µg/mL) | 25 µM (≈ 16.5 µg/mL) | Activity (A549 [2]): Non-toxic; IC50 (HEK293 [5]): 21.8 µM; inhibition (Staphylococcus aureus [6]): Dose-dependent effect; Activity (Staphylococcus aureus [11]): Non-toxic; Activity (HEK293 [12]): Non-toxic |
| CC[C@H](C)[C@H](NC(=O)/C(C)=C\C[C@]12OC(C)(C)C3C[C@H](C=C4C(=O)c5c(O)c6c(c(CC=C(C)C)c5O[C@@]431)OC(C)(C)C=C6)C2=O)C(=O)O | 19.4 mm | 24.5 µM | 25 µM (≈ 16.8 µg/mL) | 15.9 mm | 25 µM (≈ 16.8 µg/mL) | 25 µM (≈ 16.8 µg/mL) | 50 µM (≈ 33.7 µg/mL) |  |
| CC(C)=CCc1c2c(c(O)c3c1O[C@@]14C(=C[C@H]5CC1C(C)(C)O[C@]4(C/C=C(/C)C(=O)N1CCC[C@H]1C(=O)O)C5=O)C3=O)C=CC(C)(C)O2 | 15.9 mm | 21.1 µM | 100 µM (≈ 65.8 µg/mL) | 13.1 mm | 50 µM (≈ 32.9 µg/mL) | 100 µM (≈ 65.8 µg/mL) | > 100 µM |  |
| Cc1onc(-c2ccccc2)c1C(=O)N[C@@H]1C(=O)N2[C@@H]1SC(C)(C)[C@@H]2C(=O)O [OXACILLIN] |  |  | > 19.9 µM |  | 0.62 µM (≈ 0.249 µg/mL) | 1.25 µM (≈ 0.502 µg/mL) | > 19.9 µM | zone of inhibition at 1 µg/disc (Staphylococcus aureus [13]): 6 mm; zone of inhibition at 1 µg/disc (Staphylococcus aureus [14]): 28.9 mm |
| CSCC[C@H](NC(=O)/C(C)=C\C[C@]12OC(C)(C)C3C[C@H](C=C4C(=O)c5c(O)c6c(c(CC=C(C)C)c5O[C@@]431)OC(C)(C)C=C6)C2=O)C(=O)O | 9.53 mm |  |  | 7.09 mm |  |  |  |  |
| CC1(C)S[C@@H]2[C@H](NC(=O)[C@H](N)c3ccccc3)C(=O)N2[C@H]1C(=O)O [AMPICILLIN] |  |  | > 100 µM |  | 1.56 µM (≈ 0.545 µg/mL) | 1.56 µM (≈ 0.545 µg/mL) | > 100 µM | zone of inhibition at 10 µg/disc (Staphylococcus aureus [15]): 17 mm; zone of inhibition at 10 µg/disc (Staphylococcus aureus [16]): 6 mm |
| CC(C)=CCc1c2c(c(O)c3c1O[C@@]14C(=C[C@H]5CC1C(C)(C)O[C@]4(C/C=C(/C)C(=O)N[C@@H](CCC(=O)NC(c1ccccc1)(c1ccccc1)c1ccccc1)C(=O)O)C5=O)C3=O)C=CC(C)(C)O2 | 8.21 mm |  |  | 6.89 mm |  |  |  |  |
| CC(C)=CCc1c2c(c(O)c3c1O[C@@]14C(=C[C@H]5CC1C(C)(C)O[C@]4(CC=C(C)C)C5=O)C3=O)C=CC(C)(C)O2 | 6 mm | 1.42 µM |  | 6 mm |  |  |  | IC50 (HEK293 [5]): 0.81 µM |
| CC(C)=CCc1c2c(c(O)c3c1O[C@@]14C(=C[C@H]5CC1C(C)(C)O[C@]4(C/C=C(/C)C(=O)N[C@@H](CCC(=O)O)C(=O)O)C5=O)C3=O)C=CC(C)(C)O2 | 6 mm |  |  | 6 mm |  |  |  |  |
| COC(=O)/C(C)=C\C[C@]12OC(C)(C)C3C[C@H](C=C4C(=O)c5c(O)c6c(c(CC=C(C)C)c5O[C@@]431)OC(C)(C)C=C6)C2=O | 6 mm |  |  | 6 mm |  |  |  |  |
| CC(C)=CCc1c2c(c(O)c3c1O[C@@]14C(C[C@H]5CC1C(C)(C)O[C@]4(C/C=C(\C)C=O)C5=O)C3=O)C=CC(C)(C)O2 (stereo partly specified) | 6 mm |  |  | 6 mm |  |  |  |  |
| CC(C)=CCc1c(O)cc(O)c2c1OC13C(=CC4CC1C(C)(C)O[C@]3(CC=C(C)C)C4=O)C2=O | 7.97 mm |  | > 400 µM | 7.86 mm | 200 µM (≈ 92.9 µg/mL) | 200 µM (≈ 92.9 µg/mL) | > 400 µM |  |
| CC(C)=CCc1c2c(c(O)c3c1O[C@@]14C(=C[C@H]5CC1C(C)(C)O[C@]4(C/C=C(/C)C(=O)N[C@@H](CCC(N)=O)C(=O)O)C5=O)C3=O)C=CC(C)(C)O2 | 9.09 mm |  |  | 7.5 mm |  |  |  |  |
| CC(C)=CCc1c2c(c(O)c3c1O[C@@]14C(=C[C@H]5CC1C(C)(C)O[C@]4(C/C=C(/C)C(=O)O)C5=O)C3=O)C=CC(C)(C)O2 | 19.5 mm | 3.5 µM | 12.5 µM (≈ 7.01 µg/mL) | 19.2 mm | 12.5 µM (≈ 7.01 µg/mL) | 12.5 µM (≈ 7.01 µg/mL) | 25 µM (≈ 14 µg/mL) | Activity (HEK293 [17]): Toxic; Activity (HEK293 [18]): Toxic; Activity (A549 [19]): Toxic; IC50 (HEK293 [5]): 2.33 µM; Activity (A549 [20]): Toxic; inhibition (Staphylococcus aureus [21]): inactive |
| CC(C)=CCC/C(C)=C/Cc1c(O)c(CC=C(C)C)c2c(c1O)C(=O)C1=C[C@H]3CC4C(C)(C)O[C@](CC=C(C)C)(C3=O)[C@]14O2 | 6 mm |  |  | 6 mm |  |  |  |  |
| CC(C)=CCc1c2c(c(O)c3c1O[C@@]14C(=C[C@H]5CC1C(C)(C)O[C@]4(C/C=C(/C)C(=O)N[C@@H](CC(C)C)C(=O)O)C5=O)C3=O)C=CC(C)(C)O2 | 18.3 mm | 15.5 µM | 25 µM (≈ 16.8 µg/mL) | 16.5 mm | 25 µM (≈ 16.8 µg/mL) | 25 µM (≈ 16.8 µg/mL) | 50 µM (≈ 33.7 µg/mL) |  |
| CC(C)=CCc1c2c(c(O)c3c1O[C@@]14C(=C[C@H]5CC1C(C)(C)O[C@]4(C/C=C(/C)C(=O)N[C@@H](CCC(=O)OCc1ccccc1)C(=O)O)C5=O)C3=O)C=CC(C)(C)O2 |  |  |  | 6.53 mm |  |  |  |  |
| CC(C)=CCc1c2c(c(O)c3c1O[C@@]14C(=C[C@H]5CC1C(C)(C)O[C@]4(C/C=C(/C)C(=O)N[C@@H](Cc1ccccc1)C(=O)O)C5=O)C3=O)C=CC(C)(C)O2 | 16.3 mm | 12.2 µM | 25 µM (≈ 17.7 µg/mL) | 17.1 mm | 12.5 µM (≈ 8.85 µg/mL) | 12.5 µM (≈ 8.85 µg/mL) | 25 µM (≈ 17.7 µg/mL) |  |
| CC(C)=CCc1c2c(c(O)c3c1O[C@@]14C(=C[C@H]5CC1C(C)(C)O[C@]4(C/C=C(\C)CO)C5=O)C3=O)C=CC(C)(C)O2 | 8.57 mm | 2.69 µM |  | 7.75 mm |  |  |  | IC50 (HEK293 [5]): 0.98 µM |
| CC(C)=CCc1c2c(c(O)c3c1O[C@@]14C(=C[C@H]5CC1C(C)(C)O[C@]4(C/C=C(/C)C(=O)N[C@@H](CO)C(=O)O)C5=O)C3=O)C=CC(C)(C)O2 | 6.28 mm |  |  | 6.09 mm |  |  |  |  |
| CC(C)=CCc1c(O)cc(O)c2c1OC13C(=CC4(C/C=C/C(C)C)CC1C(C)(C)O[C@]3(CC=C(C)C)C4=O)C2=O | 6 mm |  |  | 6 mm |  |  |  |  |
| CC(C)=CCC[C@]1(C)C=Cc2c(O)c3c(c(CC=C(C)C)c2O1)O[C@]12C(=C[C@@H]4C[C@H]1C(C)(C)O[C@@]2(C/C=C(/C)C(=O)O)C4=O)C3=O [GAMBOGIC ACID] | 17.3 mm | 3.4 µM | 25 µM (≈ 15.7 µg/mL) | 16.6 mm | 12.5 µM (≈ 7.86 µg/mL) | 25 µM (≈ 15.7 µg/mL) | 50 µM (≈ 31.4 µg/mL) | IC50 (HEK293 [5]): 1.72 µM |
